Results: PMC7004521 (Cancer Science, 2019)

Experiment: Adverse events suspected to be study drug related, phase 1 study
Type: in vivo, human
Method in brief: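 Adult patients with advanced solid tumours and confirmed MET dysregulation took oral capsules twice daily from 100 up to 600 mg in escalation, or 400 mg bid tablets, in 28-day cycles. Expansion was 600 mg bid capsules, with a switch to 400 mg bid tablets allowed. Patients were included if they had ≥1 dose and ≥1 valid post-baseline safety assessment. Events were graded by CTCAE v4.0.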

[1] = drug-related, all escalation N=38
[2] = drug-related, all expansions RP2D N=38
[3] = drug-related, escalation 400 mg bid tablet n=5
[4] = drug-related, escalation 450 mg bid n=9
[5] = drug-related, escalation 600 mg bid n=8

CNC(=O)c1ccc(-c2cnc3ncc(Cc4ccc5ncccc5c4)n3n2)cc1F [capmatinib]
tolerability (across all explored doses): well tolerated | ALT increased, all grades [1]: 3 (8) n (%) | ALT increased, grade 3/4 [1]: 2 (5) n (%) | AST increased, all grades [1]: 5 (13) n (%) | AST increased, grade 3/4 [1]: 1 (3) n (%) | Amylase increased, all grades [1]: 2 (5) n (%) | Amylase increased, grade 3/4 [1]: 1 (3) n (%) | Asthenia, all grades [1]: 6 (16) n (%) | Asthenia, grade 3/4 [1]: 0 n (%) | Blood bilirubin increased, all grades [1]: 4 (11) n (%) | Blood bilirubin increased, grade 3/4 [1]: 1 (3) n (%) | Blood creatinine increased, all grades [1]: 2 (5) n (%) | Blood creatinine increased, grade 3/4 [1]: 0 n (%) | Constipation, all grades [1]: 3 (8) n (%) | Constipation, grade 3/4 [1]: 0 n (%) | Decreased appetite, all grades [1]: 11 (29) n (%) | Diarrhea, all grades [1]: 5 (13) n (%) | Diarrhea, grade 3/4 [1]: 0 n (%) | Dizziness, all grades [1]: 1 (3) n (%) | Dizziness, grade 3/4 [1]: 0 n (%) | Dyspepsia, all grades [1]: 1 (3) n (%) | Dyspepsia, grade 3/4 [1]: 0 n (%) | Fatigue, all grades [1]: 10 (26) n (%) | Fatigue, grade 3/4 [1]: 3 (8) n (%) | Headache, all grades [1]: 2 (5) n (%) | Headache, grade 3/4 [1]: 0 n (%) | Hypoalbuminemia, all grades [1]: 6 (16) n (%) | Hypoalbuminemia, grade 3/4 [1]: 1 (3) n (%) | Hypophagia, all grades [1]: 2 (5) n (%) | Hypophagia, grade 3/4 [1]: 2 (5) n (%) | Lipase increased, all grades [1]: 1 (3) n (%) | Lipase increased, grade 3/4 [1]: 1 (3) n (%) | Maculo‐papular rash, all grades [1]: 1 (3) n (%) | Maculo‐papular rash, grade 3/4 [1]: 0 n (%) | Myalgia, all grades [1]: 2 (5) n (%) | Myalgia, grade 3/4 [1]: 0 n (%) | Nausea, all grades [1]: 12 (32) n (%) | Nausea, grade 3/4 [1]: 0 n (%) | Odynophagia, all grades [1]: 2 (5) n (%) | Odynophagia, grade 3/4 [1]: 0 n (%) | Peripheral edema, all grades [1]: 8 (21) n (%) | Peripheral edema, grade 3/4 [1]: 1 (3) n (%) | Pyrexia, all grades [1]: 2 (5) n (%) | Pyrexia, grade 3/4 [1]: 0 n (%) | Stomatitis, all grades [1]: 2 (5) n (%) | Stomatitis, grade 3/4 [1]: 0 n (%) | Thrombocytopenia, all grades [1]: 1 (3) n (%) | Thrombocytopenia, grade 3/4 [1]: 0 n (%) | Total protein decreased, all grades [1]: 2 (5) n (%) | Total protein decreased, grade 3/4 [1]: 0 n (%) | Upper abdominal pain, all grades [1]: 2 (5) n (%) | Upper abdominal pain, grade 3/4 [1]: 0 n (%) | Vomiting, all grades [1]: 11 (29) n (%) | Vomiting, grade 3/4 [1]: 0 n (%) | ALT increased, all grades [2]: 2 (5) n (%) | ALT increased, grade 3/4 [2]: 2 (5) n (%) | AST increased, all grades [2]: 4 (11) n (%) | Amylase increased, all grades [2]: 0 n (%) | Amylase increased, grade 3/4 [2]: 0 n (%) | Asthenia, all grades [2]: 2 (5) n (%) | Asthenia, grade 3/4 [2]: 0 n (%) | Blood bilirubin increased, all grades [2]: 0 n (%) | Blood bilirubin increased, grade 3/4 [2]: 0 n (%) | Blood creatinine increased, all grades [2]: 2 (5) n (%) | Blood creatinine increased, grade 3/4 [2]: 1 (3) n (%) | Constipation, all grades [2]: 1 (3) n (%) | Constipation, grade 3/4 [2]: 0 n (%) | Decreased appetite, all grades [2]: 4 (11) n (%) | Decreased appetite, grade 3/4 [2]: 0 n (%) | Diarrhea, all grades [2]: 7 (18) n (%) | Diarrhea, grade 3/4 [2]: 0 n (%) | Dizziness, all grades [2]: 2 (5) n (%) | Dizziness, grade 3/4 [2]: 0 n (%) | Dyspepsia, all grades [2]: 2 (5) n (%) | Dyspepsia, grade 3/4 [2]: 0 n (%) | Fatigue, all grades [2]: 9 (24) n (%) | Fatigue, grade 3/4 [2]: 1 (3) n (%) | Headache, all grades [2]: 1 (3) n (%) | Headache, grade 3/4 [2]: 0 n (%) | Hypoalbuminemia, all grades [2]: 1 (3) n (%) | Hypoalbuminemia, grade 3/4 [2]: 0 n (%) | Lipase increased, all grades [2]: 3 (8) n (%) | Lipase increased, grade 3/4 [2]: 2 (5) n (%) | Localized edema, all grades [2]: 2 (5) n (%) | Localized edema, grade 3/4 [2]: 0 n (%) | Maculo‐papular rash, all grades [2]: 2 (5) n (%) | Maculo‐papular rash, grade 3/4 [2]: 0 n (%) | Myalgia, all grades [2]: 2 (5) n (%) | Myalgia, grade 3/4 [2]: 0 n (%) | Nausea, all grades [2]: 11 (29) n (%) | Nausea, grade 3/4 [2]: 1 (3) n (%) | Odynophagia, all grades [2]: 0 n (%) | Odynophagia, grade 3/4 [2]: 0 n (%) | Peripheral edema, all grades [2]: 10 (26) n (%) | Peripheral edema, grade 3/4 [2]: 0 n (%) | Pyrexia, all grades [2]: 0 n (%) | Pyrexia, grade 3/4 [2]: 0 n (%) | Stomatitis, all grades [2]: 1 (3) n (%) | Stomatitis, grade 3/4 [2]: 0 n (%) | Thrombocytopenia, all grades [2]: 2 (5) n (%) | Thrombocytopenia, grade 3/4 [2]: 1 (3) n (%) | Total protein decreased, all grades [2]: 0 n (%) | Total protein decreased, grade 3/4 [2]: 0 n (%) | Upper abdominal pain, all grades [2]: 0 n (%) | Upper abdominal pain, grade 3/4 [2]: 0 n (%) | Vomiting, all grades [2]: 7 (18) n (%) | Vomiting, grade 3/4 [2]: 1 (3) n (%) | ALT increased, all grades [3]: 1 (20) n (%) | ALT increased, grade 3/4 [3]: 0 n (%) | AST increased, all grades [3]: 1 (20) n (%) | Amylase increased, all grades [3]: 0 n (%) | Amylase increased, grade 3/4 [3]: 0 n (%) | Asthenia, all grades [3]: 1 (20) n (%) | Asthenia, grade 3/4 [3]: 0 n (%) | Blood bilirubin increased, all grades [3]: 0 n (%) | Blood bilirubin increased, grade 3/4 [3]: 0 n (%) | Blood creatinine increased, all grades [3]: 0 n (%) | Blood creatinine increased, grade 3/4 [3]: 0 n (%) | Constipation, all grades [3]: 1 (20) n (%) | Constipation, grade 3/4 [3]: 0 n (%) | Decreased appetite, all grades [3]: 0 n (%) | Decreased appetite, grade 3/4 [3]: 0 n (%) | Diarrhea, all grades [3]: 1 (20) n (%) | Diarrhea, grade 3/4 [3]: 0 n (%) | Dizziness, all grades [3]: 1 (20) n (%) | Dizziness, grade 3/4 [3]: 0 n (%) | Dyspepsia, all grades [3]: 0 n (%) | Dyspepsia, grade 3/4 [3]: 0 n (%) | Fatigue, all grades [3]: 1 (20) n (%) | Fatigue, grade 3/4 [3]: 0 n (%) | Headache, all grades [3]: 0 n (%) | Headache, grade 3/4 [3]: 0 n (%) | Hypoalbuminemia, all grades [3]: 2 (40) n (%) | Hypoalbuminemia, grade 3/4 [3]: 0 n (%) | Hypophagia, all grades [3]: 0 n (%) | Hypophagia, grade 3/4 [3]: 0 n (%) | Lipase increased, all grades [3]: 0 n (%) | Lipase increased, grade 3/4 [3]: 0 n (%) | Maculo‐papular rash, all grades [3]: 0 n (%) | Maculo‐papular rash, grade 3/4 [3]: 0 n (%) | Myalgia, all grades [3]: 0 n (%) | Myalgia, grade 3/4 [3]: 0 n (%) | Nausea, all grades [3]: 2 (40) n (%) | Nausea, grade 3/4 [3]: 0 n (%) | Odynophagia, all grades [3]: 1 (20) n (%) | Odynophagia, grade 3/4 [3]: 0 n (%) | Peripheral edema, all grades [3]: 2 (40) n (%) | Peripheral edema, grade 3/4 [3]: 0 n (%) | Pyrexia, all grades [3]: 0 n (%) | Pyrexia, grade 3/4 [3]: 0 n (%) | Stomatitis, all grades [3]: 1 (20) n (%) | Stomatitis, grade 3/4 [3]: 0 n (%) | Thrombocytopenia, all grades [3]: 0 n (%) | Thrombocytopenia, grade 3/4 [3]: 0 n (%) | Total protein decreased, all grades [3]: 0 n (%) | Total protein decreased, grade 3/4 [3]: 0 n (%) | Upper abdominal pain, all grades [3]: 1 (20) n (%) | Upper abdominal pain, grade 3/4 [3]: 0 n (%) | Vomiting, all grades [3]: 1 (20) n (%) | Vomiting, grade 3/4 [3]: 0 n (%) | ALT increased, all grades [4]: 1 (11) n (%) | ALT increased, grade 3/4 [4]: 1 (11) n (%) | AST increased, all grades [4]: 1 (11) n (%) | AST increased, grade 3/4 [4]: 1 (11) n (%) | Amylase increased, all grades [4]: 0 n (%) | Amylase increased, grade 3/4 [4]: 0 n (%) | Asthenia, all grades [4]: 1 (11) n (%) | Asthenia, grade 3/4 [4]: 0 n (%) | Blood bilirubin increased, all grades [4]: 0 n (%) | Blood bilirubin increased, grade 3/4 [4]: 0 n (%) | Blood creatinine increased, all grades [4]: 0 n (%) | Blood creatinine increased, grade 3/4 [4]: 0 n (%) | Constipation, all grades [4]: 0 n (%) | Constipation, grade 3/4 [4]: 0 n (%) | Decreased appetite, all grades [4]: 3 (33) n (%) | Decreased appetite, grade 3/4 [4]: 0 n (%) | Diarrhea, all grades [4]: 0 n (%) | Diarrhea, grade 3/4 [4]: 0 n (%) | Dizziness, all grades [4]: 0 n (%) | Dizziness, grade 3/4 [4]: 0 n (%) | Dyspepsia, all grades [4]: 0 n (%) | Dyspepsia, grade 3/4 [4]: 0 n (%) | Fatigue, all grades [4]: 3 (33) n (%) | Fatigue, grade 3/4 [4]: 1 (11) n (%) | Headache, all grades [4]: 1 (11) n (%) | Headache, grade 3/4 [4]: 0 n (%) | Hypoalbuminemia, all grades [4]: 0 n (%) | Hypoalbuminemia, grade 3/4 [4]: 0 n (%) | Hypophagia, all grades [4]: 0 n (%) | Hypophagia, grade 3/4 [4]: 0 n (%) | Lipase increased, all grades [4]: 0 n (%) | Lipase increased, grade 3/4 [4]: 0 n (%) | Maculo‐papular rash, all grades [4]: 1 (11) n (%) | Maculo‐papular rash, grade 3/4 [4]: 0 n (%) | Myalgia, all grades [4]: 0 n (%) | Myalgia, grade 3/4 [4]: 0 n (%) | Nausea, all grades [4]: 4 (44) n (%) | Nausea, grade 3/4 [4]: 0 n (%) | Odynophagia, all grades [4]: 0 n (%) | Odynophagia, grade 3/4 [4]: 0 n (%) | Peripheral edema, all grades [4]: 2 (22) n (%) | Peripheral edema, grade 3/4 [4]: 0 n (%) | Pyrexia, all grades [4]: 1 (11) n (%) | Pyrexia, grade 3/4 [4]: 0 n (%) | Stomatitis, all grades [4]: 0 n (%) | Stomatitis, grade 3/4 [4]: 0 n (%) | Thrombocytopenia, all grades [4]: 0 n (%) | Thrombocytopenia, grade 3/4 [4]: 0 n (%) | Total protein decreased, all grades [4]: 0 n (%) | Total protein decreased, grade 3/4 [4]: 0 n (%) | Upper abdominal pain, all grades [4]: 0 n (%) | Upper abdominal pain, grade 3/4 [4]: 0 n (%) | Vomiting, all grades [4]: 3 (33) n (%) | Vomiting, grade 3/4 [4]: 0 n (%) | ALT increased, all grades [5]: 1 (13) n (%) | ALT increased, grade 3/4 [5]: 1 (13) n (%) | AST increased, all grades [5]: 2 (25) n (%) | Amylase increased, all grades [5]: 0 n (%) | Amylase increased, grade 3/4 [5]: 0 n (%) | Asthenia, all grades [5]: 0 n (%) | Asthenia, grade 3/4 [5]: 0 n (%) | Blood bilirubin increased, all grades [5]: 1 (13) n (%) | Blood bilirubin increased, grade 3/4 [5]: 0 n (%) | Blood creatinine increased, all grades [5]: 0 n (%) | Blood creatinine increased, grade 3/4 [5]: 0 n (%) | Constipation, all grades [5]: 0 n (%) | Constipation, grade 3/4 [5]: 0 n (%) | Decreased appetite, all grades [5]: 3 (38) n (%) | Decreased appetite, grade 3/4 [5]: 0 n (%) | Diarrhea, all grades [5]: 2 (25) n (%) | Diarrhea, grade 3/4 [5]: 0 n (%) | Dizziness, all grades [5]: 0 n (%) | Dizziness, grade 3/4 [5]: 0 n (%) | Dyspepsia, all grades [5]: 1 (13) n (%) | Dyspepsia, grade 3/4 [5]: 0 n (%) | Fatigue, all grades [5]: 3 (38) n (%) | Fatigue, grade 3/4 [5]: 0 n (%) | Headache, all grades [5]: 0 n (%) | Headache, grade 3/4 [5]: 0 n (%) | Hypoalbuminemia, all grades [5]: 1 (13) n (%)
